Assay results from ChEMBL document CHEMBL5104191, “Identification of Novel 2,4,5-Trisubstituted Pyrimidines as Potent Dual Inhibitors of Plasmodial PfGSK3/PfPK6 with Activity against Blood Stage Parasites In Vitro” (J Med Chem, 2022).
One block for each compound: values may come before it.

Experiments:
[1] = Inhibition of Plasmodium falciparum PK6 measured after 2 hrs by luciferin-based luminescence assay
Plasmodium falciparum [2] = experiment: Antiplasmodial activity against Plasmodium falciparum 3D7 infected in human erythrocytes assessed as reduction in parasite growth incubated for 72 hrs by SYBR green I fluorescence based assay; type: functional, organism-based; conditions: 3D7, 72 h
Procedure, shortened: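 P. falciparum 3D7 synchronized by sorbitol at ring stage, set to 2% parasitemia and 2% hematocrit. Compounds dosed at 0–5 μM as 2-fold dilutions in triplicate. Controls were quinacrine 500 nM and 0.5% DMSO. Incubation 72 h at 37 °C in 3% O2/5% CO2/92% N2, then SYBR Green I lysis for 24 h in the dark. Fluorescence ex 485/em 535; normalized to controls; EC50 from dose–response fit.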

HepG2 = experiment: Cytotoxicity against human HepG2 cells assessed as reduction in cell viability at 2 uM measured after 48 hrs by cell titre glo luminescence assay; type: toxicity, cell-based; conditions: hepg2, 48 h
Procedure, shortened: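 HepG2 cells in DMEM with 10% FBS, seeded at 4000 cells/well and incubated overnight at 37 °C, 5% CO2. Compound added in quadruplicate with constant DMSO, then 48 h incubation. Viability by CellTiter-Glo luminescence, reported as % viable cells; average of two experiments in quadruplicate.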

[3] = target: T1, Glycogen synthase kinase 3 (Plasmodium falciparum (isolate 3D7)) (UniProt O77344); experiment: Inhibition of Plasmodium falciparum GSK3 at 1 uM measured after 2 hrs by luciferin-based luminescence assay relative to control; values are per cent of control
T1 sequence (whole entry): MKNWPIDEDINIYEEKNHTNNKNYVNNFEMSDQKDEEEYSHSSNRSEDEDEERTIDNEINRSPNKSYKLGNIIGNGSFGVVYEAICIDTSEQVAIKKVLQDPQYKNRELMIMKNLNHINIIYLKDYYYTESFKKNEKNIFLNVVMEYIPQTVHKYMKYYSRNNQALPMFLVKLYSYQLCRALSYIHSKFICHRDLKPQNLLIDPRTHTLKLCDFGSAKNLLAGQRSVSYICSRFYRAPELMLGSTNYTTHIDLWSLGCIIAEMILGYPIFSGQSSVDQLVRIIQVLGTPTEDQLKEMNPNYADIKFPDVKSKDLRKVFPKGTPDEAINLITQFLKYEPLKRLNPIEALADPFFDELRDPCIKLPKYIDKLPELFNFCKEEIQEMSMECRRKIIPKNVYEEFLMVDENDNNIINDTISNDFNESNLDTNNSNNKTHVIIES

Plasmodium falciparum [4] = experiment: Inhibition of Plasmodium falciparum PK6 at 1 uM measured after 2 hrs by luciferin-based luminescence assay relative to control; values are per cent of control
[5] = Inhibition of Plasmodium falciparum PKG incubated for 30 mins […]
Plasmodium falciparum [6] = experiment: Antiplasmodial activity against blood stage plasmodium falciparum assessed as inhibition of parasite growth; type: functional, organism-based
[7] = Kinetic solubility of the compound in PBS buffer at pH 7.4; type: physicochemical

Structure (SMILES): O=C(c1ccc(Nc2nccc(-c3cc4ccccc4s3)n2)cc1)N1CCC(N2CC[C@H](O)C2)CC1
IC50 [1]: 264 nM

Structure (SMILES): COc1ccc(Nc2nccc(-c3cc4ccccc4s3)n2)cc1
residual activity [3]: 97% | residual activity (Plasmodium falciparum [4]): 88%

Structure (SMILES): O=C(c1ccc(Nc2nccc(-c3cccs3)n2)cc1)N1CCC(N2CCCC2)CC1
IC50 [1]: 236 nM

Structure (SMILES): c1ccc2sc(-c3ccnc(Nc4ccc(CN5CCC(N6CCCC6)CC5)cc4)n3)cc2c1
IC50 [1]: 173 nM | EC50 (Plasmodium falciparum [2]): 60 nM | cell viability remaining (HepG2): 97%

Structure (SMILES): Clc1cccc(Nc2nccc(-c3cc4ccccc4s3)n2)c1
residual activity [3]: 89%

Structure (SMILES): O=C(c1ccc(Nc2nccc(-c3cc4ccccc4o3)n2)cc1)N1CCC(N2CCCC2)CC1
IC50 [1]: 317 nM

Structure (SMILES): O=C(O)c1ccc(Nc2nccc(-c3cc4ccccc4s3)n2)cc1
residual activity [3]: 33%

Structure (SMILES): Clc1ccc(Nc2nccc(-c3cc4ccccc4s3)n2)cc1
residual activity [3]: 89% | residual activity (Plasmodium falciparum [4]): 92%

Structure (SMILES): O=C(c1ccc(Nc2nccc(-c3cc4ccccc4s3)n2)cc1)N1CCNCC1
IC50 [1]: 398 nM

Structure (SMILES): O=C(c1ccc(Nc2nccc(-c3ccc(CO)s3)n2)cc1)N1CCC(N2CCCC2)CC1
IC50 [1]: 563 nM

Structure (SMILES): Cc1cn2c(-c3ccnc(NCC4CC4)n3)c(-c3ccc(F)c(NS(C)(=O)=O)c3)nc2cc1CN(C)C
IC50 [5]: 2.1 nM

Structure (SMILES): CN(C)C1CCN(C(=O)c2ccc(Nc3nccc(-c4cc5ccccc5s4)n3)cc2)CC1
IC50 [1]: 216 nM

Structure (SMILES): CCCN(C)C1CCN(C(=O)c2ccc(Nc3nccc(-c4cc5ccccc5s4)n3)cc2)CC1
IC50 [1]: 181 nM

Structure (SMILES): COC(=O)c1ccc(Nc2nccc(-c3cc4ccccc4s3)n2)cc1
residual activity [3]: 71% | residual activity (Plasmodium falciparum [4]): 78%

Structure (SMILES): O=C(c1ccc(Nc2nccc(-c3cc4ccccc4s3)n2)cc1)N1CCC(N2CC[C@@H](O)C2)CC1
IC50 [1]: 243 nM

Structure (SMILES): Cn1cc(-c2ccnc(Nc3ccc(C(=O)N4CCC(N5CCCC5)CC4)cc3)n2)cn1
IC50 [1]: 645 nM

Structure (SMILES): O=C(c1ccc(Nc2nccc(-c3ccc(Cl)c(Cl)c3)n2)cc1)N1CCC(N2CCCC2)CC1
IC50 [1]: 382 nM

Structure (SMILES): CN(C)CCCNC(=O)c1ccc(Nc2nccc(-c3cc4ccccc4s3)n2)cc1
IC50 [1]: 319 nM

Structure (SMILES): COc1ccccc1Nc1nccc(-c2cc3ccccc3s2)n1
residual activity [3]: 100%

Structure (SMILES): COc1cccc(Nc2nccc(-c3cc4ccccc4s3)n2)c1
residual activity [3]: 97%

Structure (SMILES): O=C(c1ccc(Nc2nccc(-c3nccs3)n2)cc1)N1CCC(N2CCCC2)CC1
IC50 [1]: 182 nM

Structure (SMILES): CC(C)n1cnc2c(NCc3ccccc3)nc(NCCO)nc21
IC50 (Plasmodium falciparum [6]): 130000 nM

Structure (SMILES): O=C(c1ccc(Nc2nccc(-c3ccc4ccccc4c3)n2)cc1)N1CCC(N2CCCC2)CC1
IC50 [1]: 359 nM | EC50 (Plasmodium falciparum [2]): 541 nM | cell viability remaining (HepG2): 82%

Structure (SMILES): O=C(c1ccc(Nc2nccc(-c3ccc(-c4ccccc4)s3)n2)cc1)N1CCC(N2CCCC2)CC1
IC50 [1]: 415 nM

Structure (SMILES): Clc1ccccc1Nc1nccc(-c2cc3ccccc3s2)n1
residual activity [3]: 100%

Structure (SMILES): c1ccc(Nc2nccc(-c3cc4ccccc4s3)n2)cc1
residual activity [3]: 100%

Structure (SMILES): c1ccc(CNc2nccc(-c3cc4ccccc4s3)n2)cc1
residual activity [3]: 100%

Structure (SMILES): O=C(NC1CC1)c1ccc(Nc2nccc(-c3cc4ccccc4s3)n2)cc1
IC50 [1]: 407 nM

Structure (SMILES): O=C(c1ccc(Nc2nccc(-c3ccccc3)n2)cc1)N1CCC(N2CCCC2)CC1
IC50 [1]: 329 nM

Structure (SMILES): CN1CCN(C(=O)c2ccc(Nc3nccc(-c4cc5ccccc5s4)n3)cc2)CC1
IC50 [1]: 339 nM

Structure (SMILES): Cc1ccc(-c2ccnc(Nc3ccc(C(=O)N4CCC(N5CCCC5)CC4)cc3)n2)s1
IC50 [1]: 222 nM

Structure (SMILES): O=C(c1ccc(Nc2nccc(-c3cc4ccccc4s3)n2)cc1)N1CCC(N2CCCC2)CC1
IC50 [1]: 460 nM | EC50 (Plasmodium falciparum [2]): 280 nM | cell viability remaining (HepG2): 103% | Kinetic_solubility [7]: 19.4 µg/mL

Structure (SMILES): O=C(c1ccc(Nc2nccc(-c3ccco3)n2)cc1)N1CCC(N2CCCC2)CC1
IC50 [1]: 768 nM

Structure (SMILES): COc1cnc(Nc2ccc(C(=O)N3CCC(N4CCCC4)CC3)cc2)nc1-c1cc2ccccc2s1
IC50 [1]: 294 nM

Structure (SMILES): CS(=O)(=O)CCCNC(=O)c1ccc(Nc2nccc(-c3cc4ccccc4s3)n2)cc1
IC50 [1]: 215 nM

Structure (SMILES): O=C(c1ccc(Nc2nccc(-c3ccc(COCC(F)(F)F)s3)n2)cc1)N1CCC(N2CCCC2)CC1
IC50 [1]: 292 nM | EC50 (Plasmodium falciparum [2]): 810 nM | cell viability remaining (HepG2): 87%

Structure (SMILES): CN1CCC(NC(=O)c2ccc(Nc3nccc(-c4cc5ccccc5s4)n3)cc2)CC1
IC50 [1]: 340 nM

More lines, main results first:

IC50 [1]: 16 nM
Structure (SMILES): Cc1ccc(-c2nc(Nc3ccc(C(=O)NCCCN4CCOCC4)cc3)ncc2Cl)s1
EC50 (Plasmodium falciparum [2]): 2600 nM | cell viability remaining (HepG2): 54%

IC50 [1]: 8 nM
Structure (SMILES): O=C(NCCCN1CCOCC1)c1ccc(Nc2ncc(Cl)c(-c3ccc(Cl)s3)n2)cc1
EC50 (Plasmodium falciparum [2]): 1400 nM | cell viability remaining (HepG2): 65%

IC50 [1]: 11 nM
Structure (SMILES): O=C(c1ccc(Nc2ncc(Cl)c(-c3ccc(Cl)s3)n2)cc1)N1CCC(N2CCCC2)CC1
EC50 (Plasmodium falciparum [2]): 552 nM | cell viability remaining (HepG2): 34%

IC50 [1]: 130 nM
Structure (SMILES): O=C(c1ccc(Nc2nccc(-c3ccc(Cl)s3)n2)cc1)N1CCC(N2CCCC2)CC1

IC50 [1]: 14 nM
Structure (SMILES): Cc1cnc(Nc2ccc(C(=O)N3CCC(N4CCCC4)CC3)cc2)nc1-c1ccc(Cl)s1
EC50 (Plasmodium falciparum [2]): 576 nM | cell viability remaining (HepG2): 65%

IC50 [1]: 12 nM
Structure (SMILES): Cc1cnc(Nc2ccc(C(=O)NCCCN3CCOCC3)cc2)nc1-c1ccc(Cl)s1

IC50 [1]: 153 nM
Structure (SMILES): CN1CCN(CCCNC(=O)c2ccc(Nc3nccc(-c4cc5ccccc5s4)n3)cc2)CC1

IC50 [1]: 77 nM
Structure (SMILES): N#Cc1cnc(Nc2ccc(C(=O)N3CCC(N4CCCC4)CC3)cc2)nc1-c1cc2ccccc2s1
EC50 (Plasmodium falciparum [2]): 322 nM | cell viability remaining (HepG2): 84%

IC50 [1]: 45 nM
Structure (SMILES): Cc1cnc(Nc2ccc(C(=O)N3CCC(N4CCCC4)CC3)cc2)nc1-c1cc2ccccc2s1
EC50 (Plasmodium falciparum [2]): 760 nM | cell viability remaining (HepG2): 66%

IC50 [1]: 28 nM
Structure (SMILES): Cc1ccc(-c2nc(Nc3ccc(C(=O)N4CCC(N5CCCC5)CC4)cc3)ncc2C)s1

IC50 [1]: 66 nM
Structure (SMILES): O=C(c1ccc(Nc2ncc(F)c(-c3cc4ccccc4s3)n2)cc1)N1CCC(N2CCCC2)CC1
EC50 (Plasmodium falciparum [2]): 607 nM | cell viability remaining (HepG2): 79%

IC50 [1]: 114 nM
Structure (SMILES): O=C(c1ccc(Nc2ncc(C3CC3)c(-c3cc4ccccc4s3)n2)cc1)N1CCC(N2CCCC2)CC1
EC50 (Plasmodium falciparum [2]): 646 nM | cell viability remaining (HepG2): 55%

IC50 [1]: 57 nM
Structure (SMILES): O=C(c1ccc(Nc2ncc(Br)c(-c3cc4ccccc4s3)n2)cc1)N1CCC(N2CCCC2)CC1
EC50 (Plasmodium falciparum [2]): 300 nM | cell viability remaining (HepG2): 47%

IC50 [1]: 19 nM
Structure (SMILES): O=C(c1ccc(Nc2ncc(Cl)c(-c3cc4ccccc4s3)n2)cc1)N1CCC(N2CCCC2)CC1
EC50 (Plasmodium falciparum [2]): 991 nM | cell viability remaining (HepG2): 61%

IC50 [1]: 14 nM
Structure (SMILES): Cc1ccc(-c2nc(Nc3ccc(C(=O)N4CCC(N5CCCC5)CC4)cc3)ncc2Cl)s1

IC50 [1]: 156 nM
Structure (SMILES): O=C(NCCCN1CCOCC1)c1ccc(Nc2nccc(-c3cc4ccccc4s3)n2)cc1

IC50 [1]: 115 nM
Structure (SMILES): O=C(c1ccc(Nc2nccc(-c3cc4ccccc4s3)n2)cc1)N1CCC(N2CCCCC2)CC1
